Assay [1] has as its target T1, 5-hydroxytryptamine receptor 1A (Rattus norvegicus, UniProt P19327).
T1 sequence (P19327 whole entry): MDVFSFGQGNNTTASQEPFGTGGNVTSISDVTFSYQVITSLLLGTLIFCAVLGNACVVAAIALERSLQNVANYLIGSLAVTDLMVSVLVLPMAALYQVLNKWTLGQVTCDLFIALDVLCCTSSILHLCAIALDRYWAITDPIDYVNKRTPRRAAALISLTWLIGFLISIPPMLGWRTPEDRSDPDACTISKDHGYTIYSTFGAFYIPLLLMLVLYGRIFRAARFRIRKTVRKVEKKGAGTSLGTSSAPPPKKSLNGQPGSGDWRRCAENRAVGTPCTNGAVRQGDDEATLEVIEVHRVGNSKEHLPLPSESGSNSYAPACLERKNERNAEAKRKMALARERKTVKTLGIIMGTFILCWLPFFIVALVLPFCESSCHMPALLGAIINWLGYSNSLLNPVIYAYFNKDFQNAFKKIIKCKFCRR
Put plainly: Binding affinity against native 5-HT1A-receptors from rat hippocampus using radioligand ([3H]8-hydroxy-2-(di-n-propylamino)-tetraline) binding assay. The class given is tissue-based.

For assay [2], the target named is T2, Adrenergic receptor alpha-2 (Rattus norvegicus, UniProt P22086+P19328+P22909).
T2 sequence (P22086 whole entry): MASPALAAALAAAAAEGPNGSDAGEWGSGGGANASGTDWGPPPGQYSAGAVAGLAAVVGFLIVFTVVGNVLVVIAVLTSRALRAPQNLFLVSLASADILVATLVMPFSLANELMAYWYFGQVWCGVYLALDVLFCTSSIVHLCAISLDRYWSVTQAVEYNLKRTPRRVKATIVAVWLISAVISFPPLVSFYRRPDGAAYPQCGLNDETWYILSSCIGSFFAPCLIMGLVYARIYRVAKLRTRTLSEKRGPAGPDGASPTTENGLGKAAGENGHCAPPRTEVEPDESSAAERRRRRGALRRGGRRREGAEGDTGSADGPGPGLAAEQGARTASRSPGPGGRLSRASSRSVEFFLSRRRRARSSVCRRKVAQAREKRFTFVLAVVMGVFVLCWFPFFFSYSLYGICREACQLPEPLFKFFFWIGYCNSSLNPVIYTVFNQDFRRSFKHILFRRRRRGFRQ
T2 sequence (P19328 whole entry): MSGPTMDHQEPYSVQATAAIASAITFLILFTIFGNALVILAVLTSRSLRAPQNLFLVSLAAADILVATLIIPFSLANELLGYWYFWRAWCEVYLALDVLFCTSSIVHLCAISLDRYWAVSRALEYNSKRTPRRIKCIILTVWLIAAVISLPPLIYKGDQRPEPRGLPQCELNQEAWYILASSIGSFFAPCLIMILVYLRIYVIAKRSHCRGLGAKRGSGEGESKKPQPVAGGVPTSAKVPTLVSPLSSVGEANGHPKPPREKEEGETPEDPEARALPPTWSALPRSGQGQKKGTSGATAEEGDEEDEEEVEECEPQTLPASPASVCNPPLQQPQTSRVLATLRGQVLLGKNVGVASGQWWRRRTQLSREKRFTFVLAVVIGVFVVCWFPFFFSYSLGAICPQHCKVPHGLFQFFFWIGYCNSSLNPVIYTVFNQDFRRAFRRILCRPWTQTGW
T2 sequence (P22909 whole entry): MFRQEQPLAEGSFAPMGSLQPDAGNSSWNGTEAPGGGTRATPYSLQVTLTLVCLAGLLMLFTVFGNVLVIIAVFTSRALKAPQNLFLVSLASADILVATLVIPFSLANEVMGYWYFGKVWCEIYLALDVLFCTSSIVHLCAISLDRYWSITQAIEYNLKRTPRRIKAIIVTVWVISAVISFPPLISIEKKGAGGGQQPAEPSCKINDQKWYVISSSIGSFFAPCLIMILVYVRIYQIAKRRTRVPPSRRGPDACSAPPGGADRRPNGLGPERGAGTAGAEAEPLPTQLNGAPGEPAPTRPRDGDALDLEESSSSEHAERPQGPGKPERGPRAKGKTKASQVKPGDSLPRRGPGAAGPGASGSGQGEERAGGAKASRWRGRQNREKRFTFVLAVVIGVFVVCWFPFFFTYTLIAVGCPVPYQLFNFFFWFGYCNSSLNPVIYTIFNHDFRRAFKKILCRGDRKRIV
Nature of the assay: Binding affinity against native Alpha-2 adrenergic receptor from rat cerebral cortex using radioligand ([3H]rauwolscine) binding assay. Format: tissue-based.

In another assay the target is D(2) dopamine receptor (Rattus norvegicus, UniProt P61169). Nature of the assay: Compound was tested for binding affinity against native Dopamine receptor D2 from rat striatum using radioligand [3H]-spiperone). The method in brief: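 Rat striatal membranes were prepared in Tris-HCl pH 7.4 with 10 µM pargyline, 0.1% ascorbic acid, 120 mM NaCl, 5 mM KCl, 2 mM CaCl2 and 1 mM MgCl2. Filtration and scintillation counting followed. Ki was obtained from the curve-fitted IC50 via Cheng-Prusoff; values are mean pKi ± SE.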

The target of assay [3] is T3, Alpha-1A adrenergic receptor (Bos taurus, UniProt P18130).
T3 sequence (P18130 whole entry): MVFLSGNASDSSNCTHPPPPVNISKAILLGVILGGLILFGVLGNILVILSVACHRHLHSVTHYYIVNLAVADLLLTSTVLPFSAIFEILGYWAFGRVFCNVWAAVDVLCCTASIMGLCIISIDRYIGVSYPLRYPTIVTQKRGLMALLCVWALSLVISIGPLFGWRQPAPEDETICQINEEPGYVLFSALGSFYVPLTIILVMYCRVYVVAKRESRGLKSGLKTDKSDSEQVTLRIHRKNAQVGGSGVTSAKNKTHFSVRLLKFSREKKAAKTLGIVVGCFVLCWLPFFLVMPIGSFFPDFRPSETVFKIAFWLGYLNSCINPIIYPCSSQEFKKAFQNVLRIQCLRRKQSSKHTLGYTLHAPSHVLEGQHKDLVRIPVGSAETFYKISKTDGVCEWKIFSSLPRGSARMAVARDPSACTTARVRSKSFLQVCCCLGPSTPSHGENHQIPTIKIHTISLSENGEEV
Put plainly: Compound was tested for binding affinity against cloned Alpha-1A adrenergic receptor from bovine brain using radioligand ([3H]prazosin) binding assay.

Assay [4] concerns the target T4, Alpha-1D adrenergic receptor (Homo sapiens, UniProt P25100).
T4 sequence (P25100 whole entry): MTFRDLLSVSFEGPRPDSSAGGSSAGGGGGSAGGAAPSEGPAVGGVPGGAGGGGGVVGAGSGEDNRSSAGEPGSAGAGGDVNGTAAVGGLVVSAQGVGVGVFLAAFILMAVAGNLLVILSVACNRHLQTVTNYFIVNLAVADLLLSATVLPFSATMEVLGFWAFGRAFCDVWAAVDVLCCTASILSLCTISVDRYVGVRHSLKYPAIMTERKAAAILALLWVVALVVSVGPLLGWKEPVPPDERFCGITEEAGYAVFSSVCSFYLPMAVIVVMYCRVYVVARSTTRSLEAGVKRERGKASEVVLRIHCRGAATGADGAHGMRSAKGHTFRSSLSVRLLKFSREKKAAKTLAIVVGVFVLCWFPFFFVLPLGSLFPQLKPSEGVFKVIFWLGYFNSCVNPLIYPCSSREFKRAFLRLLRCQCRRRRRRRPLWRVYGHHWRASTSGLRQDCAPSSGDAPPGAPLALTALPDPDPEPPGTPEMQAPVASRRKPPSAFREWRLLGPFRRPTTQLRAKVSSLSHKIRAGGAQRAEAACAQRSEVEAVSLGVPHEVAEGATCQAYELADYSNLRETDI
Put plainly: Compound was tested for binding affinity against human hippocampus Alpha-1D adrenergic receptor using radioligand ([3H]prazosin) binding assay. The method in brief: (§1)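 Membranes (30 µg protein) came from CHO cells stably transfected with the human α1-adrenoceptor subtype gene. […] Nonspecific binding was defined with 10 µM phentolamine. Filtration on PEI-treated filters followed. Ki came from the fitted IC50 via Cheng-Prusoff.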

Assay [5] deals with T5, Alpha-1A adrenergic receptor (Homo sapiens, UniProt P35348).
T5 sequence (P35348 whole entry): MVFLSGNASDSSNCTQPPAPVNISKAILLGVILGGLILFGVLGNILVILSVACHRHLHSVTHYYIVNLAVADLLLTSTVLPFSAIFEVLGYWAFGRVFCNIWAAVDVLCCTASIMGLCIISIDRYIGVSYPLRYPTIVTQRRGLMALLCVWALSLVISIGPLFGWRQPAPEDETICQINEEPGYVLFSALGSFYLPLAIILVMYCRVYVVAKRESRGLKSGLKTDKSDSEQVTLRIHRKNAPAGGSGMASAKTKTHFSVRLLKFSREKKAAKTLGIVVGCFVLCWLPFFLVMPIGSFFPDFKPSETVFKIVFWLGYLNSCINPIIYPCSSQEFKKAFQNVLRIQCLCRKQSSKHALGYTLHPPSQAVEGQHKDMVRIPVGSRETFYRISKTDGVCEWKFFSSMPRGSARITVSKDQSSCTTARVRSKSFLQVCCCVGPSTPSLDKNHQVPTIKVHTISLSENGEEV
Nature of the assay: Compound was tested for binding affinity against human hippocampus Alpha-1A adrenergic receptor using radioligand ([3H]prazosin) binding assay. In short, it runs like this: as §1

Assay [6] has as its target T6, Alpha-1B adrenergic receptor (Homo sapiens, UniProt P35368).
T6 sequence (P35368 whole entry): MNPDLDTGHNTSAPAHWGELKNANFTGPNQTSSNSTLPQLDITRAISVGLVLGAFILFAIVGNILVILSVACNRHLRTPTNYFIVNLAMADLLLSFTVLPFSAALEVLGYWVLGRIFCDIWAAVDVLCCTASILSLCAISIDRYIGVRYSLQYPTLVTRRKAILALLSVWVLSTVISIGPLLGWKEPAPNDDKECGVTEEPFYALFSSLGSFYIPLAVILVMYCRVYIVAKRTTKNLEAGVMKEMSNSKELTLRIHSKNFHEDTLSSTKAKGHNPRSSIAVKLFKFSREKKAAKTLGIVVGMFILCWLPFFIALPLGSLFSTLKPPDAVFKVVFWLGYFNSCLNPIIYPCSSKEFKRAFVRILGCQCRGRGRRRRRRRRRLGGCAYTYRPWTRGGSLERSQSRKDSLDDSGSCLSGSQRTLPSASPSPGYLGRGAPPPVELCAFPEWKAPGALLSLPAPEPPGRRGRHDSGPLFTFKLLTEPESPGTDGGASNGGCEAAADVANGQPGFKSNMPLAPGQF
Put plainly: Compound was tested for binding affinity against […] Alpha-1B adrenergic receptor using radioligand ([3H]-prazosin) binding assay. The method in brief: as §1

In general, Ki refers to the equilibrium dissociation constant of an inhibitor or competing ligand from its target. Higher therefore signals lower affinity.

Chain of D(2) dopamine receptor (P61169 whole entry): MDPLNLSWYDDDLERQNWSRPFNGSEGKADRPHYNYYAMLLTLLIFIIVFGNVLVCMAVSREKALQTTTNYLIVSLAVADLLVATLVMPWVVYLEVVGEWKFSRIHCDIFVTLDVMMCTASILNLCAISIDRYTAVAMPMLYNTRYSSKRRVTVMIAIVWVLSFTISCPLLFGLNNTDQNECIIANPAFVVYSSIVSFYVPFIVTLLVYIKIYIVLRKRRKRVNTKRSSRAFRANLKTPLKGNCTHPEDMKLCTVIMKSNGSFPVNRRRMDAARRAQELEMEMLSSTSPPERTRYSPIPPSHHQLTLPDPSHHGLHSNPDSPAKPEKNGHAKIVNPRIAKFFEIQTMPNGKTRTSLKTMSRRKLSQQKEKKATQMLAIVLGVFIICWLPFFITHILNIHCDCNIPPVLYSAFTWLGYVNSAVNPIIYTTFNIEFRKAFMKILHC

For `COc1cc2nc(N3CCN(C(=O)c4ccco4)[C@H]4CCCC[C@H]43)nc(N)c2cc1OC` [CYCLAZOSIN], the Ki was 6.17 µM in assay [1] and over 10 µM on D(2) dopamine receptor. In addition, the “Log Ki” value in assay [2] is -5.86.

In the case of `COc1cc2nc(N3CCN(C(=O)c4ccco4)C4CCCCC43)nc(N)c2cc1OC` (racemic), the figures for the Ki (in assay [1]; at D(2) dopamine receptor) were 6.92 µM and over 10 µM, respectively. The “Log Ki” value in assay [2] is -6.17.

As to `O=C(CCCN1CCC2(CC1)C(=O)NCN2c1ccccc1)c1ccc(F)cc1` [SPIPERONE], the Ki was 0.0251 µM in assay [1] and 0.0135 µM in assay [3].

On to `COc1cc2nc(N3CCN(C(=O)c4ccco4)[C@@H]4CCCC[C@@H]43)nc(N)c2cc1OC`, for which the Ki is 12.9 µM in assay [1]; 0.00324 µM in assay [4]; 0.0123 µM in assay [5]; 0.000135 µM in assay [6]; 8.32 µM at D(2) dopamine receptor. The “Log Ki” value in assay [2] is reported as -6.13.

With `COc1cc2nc(N3CCN(C(=O)c4ccco4)CC3)nc(N)c2cc1OC` [PRAZOSIN], the values for the Ki (in assay [1]; on D(2) dopamine receptor) were 2.34 µM and over 10 µM, respectively.
